Results published in ChEMBL document CHEMBL1149480, “Discovery of a novel series of inhibitors of human cytomegalovirus primase” (Bioorg Med Chem Lett, 2006).
pIC50: −log10 of the molar value. The source made the active and inactive calls. No cut-off for these calls is given here.

What was measured:
Murid betaherpesvirus 1 = experiment: Antiviral activity against mouse CMV; type: functional, organism-based
HFF [1] = experiment: Antiviral activity against human CMV by luciferase reporter gene assay in HFF cells; type: functional, cell-based
In short: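 HFF cells (10^4/well) were rested 2 h, then infected with rhCMVLuc at MOI 1 pfu/cell. Inoculum was removed after 1 h and drug added (0.005–5 µM or 0.05–50 µM) for 48 h at 37 °C. Luciferase was read with Mg(OAc)2, 30 mM Tricine pH 7.8 and 200 µM EDTA. IC50 is 50% inhibition of hCMV DNA replication.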

[2] = tested on: DNA primase UL70 (Human cytomegalovirus); experiment: Binding affinity to human CMV UL70 primase by immunoprecipitation assay; conditions: Human betaherpesvirus 5; tested as the 3H-labelled form
Murid betaherpesvirus 2 = experiment: Antiviral activity against rat CMV; type: functional, organism-based
Human alphaherpesvirus 1 = experiment: Antiviral activity against HSV; type: functional, organism-based
[3] = tested on: Human immunodeficiency virus; experiment: Antiviral activity against HIV; type: functional, organism-based
Caviid betaherpesvirus 2 = experiment: Antiviral activity against guinea pig CMV; type: functional, organism-based
Human gammaherpesvirus 4 = experiment: Antiviral activity against EBV; type: functional, organism-based
Human betaherpesvirus 6 = experiment: Antiviral activity against HHV6; type: functional, organism-based
[4] = Ratio of antiviral activity against human CMV to rhesus CMV; type: functional, Cercopithecine herpesvirus 8
HFF [5] = experiment: Antiviral activity against human CMV by dot blot assay in HFF cells; type: functional, cell-based
In short: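 Dot blot DNA replication readout. HFF cells were seeded at 2 × 10^4 cells/well and infected with rhCMVLuc, clinical isolates or wild-type virus, then incubated 72 h with drug. Cells were lysed in 0.4 N NaOH, 0.5 M EDTA, applied to membrane by microfiltration and UV-crosslinked. DNA was hybridized to a hCMV-specific 32P probe and detected by phosphorimaging.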

Human betaherpesvirus 5 [6] = experiment: Inhibition of human CMV growth by viral yield assay; type: functional
In short: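 Viral yield: once CPE appeared, well supernatants were serially diluted 1:2 sixteen times and used to infect fresh HFF cells (10^4/well). Inoculum was removed after 1 h; cells were incubated 5–7 days until CPE. Yield was quantified and IC99.9 taken as the drug concentration giving 99.9% inhibition of replication.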

Human betaherpesvirus 5 [7] = experiment: Inhibition of human CMV growth by plaque reduction assay; type: functional
In short: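 Plaques counted after 10-day incubation of 10^5 cells infected with 1000 pfu of wild-type, clinical-isolate or resistant virus; IC99.9 is the drug amount inhibiting plaque formation by 99.9%.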

Jurkat = experiment: Cytotoxicity against human Jurkat cells; type: functional, cell-based
In short: (§1)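 HFF or Jurkat cells were seeded and compound added 3 h later. Alamar blue staining at 0, 24, 48 and 72 h, then a further 3 h incubation, with fluorescence read-out. IC50 is the concentration inhibiting cell growth by 50%.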

HFF [8] = experiment: Cytotoxicity against HFF cells; type: functional, cell-based; conditions: Homo sapiens; in short: as §1

Structure (SMILES) | Activity (Murid betaherpesvirus 1) | pIC50 (HFF [1]) | Activity (Murid betaherpesvirus 2) | Activity (Human alphaherpesvirus 1) | Activity [3] | Activity (Caviid betaherpesvirus 2) | Activity (Human gammaherpesvirus 4) | Activity (Human betaherpesvirus 6) | Selectivity ratio [4] | also measured
CCc1nc(N(C)Cc2ccccc2)nc(-n2ccnc2C)c1[N+](=O)[O-] | inactive | 6.77 | inactive | inactive | inactive | inactive | inactive | inactive | >=10 | Activity (Murid betaherpesvirus 1; tested as the 3H-labelled form): inactive; Activity [2]: Active; Activity (Murid betaherpesvirus 2; tested as the 3H-labelled form): inactive; Activity (Human alphaherpesvirus 1; tested as the 3H-labelled form): inactive; Activity ([3]; tested as the 3H-labelled form): inactive; Activity (Caviid betaherpesvirus 2; tested as the 3H-labelled form): inactive; Activity (Human gammaherpesvirus 4; tested as the 3H-labelled form): inactive; Activity (Human betaherpesvirus 6; tested as the 3H-labelled form): inactive
CCOc1nc(C)c([N+](=O)[O-])c(-n2ccnc2C)n1 | inactive |  | inactive | inactive | inactive | inactive | inactive | inactive | >=10 | pIC50 (HFF [5]): 6.17
Cc1nc(NC2CCc3ccccc32)nc(-n2ccnc2C)c1[N+](=O)[O-] (stereo not given) | inactive |  | inactive | inactive | inactive | inactive | inactive | inactive | >=10 | pIC50 (HFF [5]): 7.28; IC100 (Human betaherpesvirus 5 [6]): 0.1 µM; IC100 (Human betaherpesvirus 5 [7]): 0.5 µM; pIC50 (Jurkat): 4.00; pIC50 (HFF [8]): < 4.00
Cc1nc(N(C)Cc2ccccc2)nc(-n2ccnc2C)n1 | inactive | < 4.52 | inactive | inactive | inactive | inactive | inactive | inactive | >=10 | 
Cc1nc(N(C)Cc2ccccc2)nc(-n2ccnc2-c2ccccc2)c1[N+](=O)[O-] | inactive | 5.30 | inactive | inactive | inactive | inactive | inactive | inactive | >=10 | 
Cc1nccn1-c1nc(N(C)Cc2ccccc2)nc2c1S(=O)(=O)CC2 | inactive | < 4.52 | inactive | inactive | inactive | inactive | inactive | inactive | >=10 | 
[3H]CC([3H])c1nc(N(C)Cc2ccccc2)nc(-n2ccnc2C)c1[N+](=O)[O-] (stereo not given) |  |  |  |  |  |  |  |  | >=10 | 
Cc1nccn1-c1nc(N(C)Cc2ccccc2)nc(Cl)c1[N+](=O)[O-] | inactive | < 4.52 | inactive | inactive | inactive | inactive | inactive | inactive | >=10 | 
Cc1nc(N2CCC(C)CC2)nc(-n2ccnc2C)c1[N+](=O)[O-] | inactive |  | inactive | inactive | inactive | inactive | inactive | inactive | >=10 | pIC50 (HFF [5]): 6.52
CCc1nccn1-c1nc(N(C)Cc2ccccc2)nc(C)c1[N+](=O)[O-] | inactive | 6.72 | inactive | inactive | inactive | inactive | inactive | inactive | >=10 | 
Cc1nc(N(C)Cc2ccccc2)nc(-n2ccnc2C(C)C)c1[N+](=O)[O-] | inactive | 6.11 | inactive | inactive | inactive | inactive | inactive | inactive | >=10 | 
Cc1nc(N(C)c2ccccc2)nc(-n2ccnc2C)c1[N+](=O)[O-] | inactive | 6.26 | inactive | inactive | inactive | inactive | inactive | inactive | >=10 | pIC50 (HFF [5]): 6.52; IC100 (Human betaherpesvirus 5 [6]): 2 µM; IC100 (Human betaherpesvirus 5 [7]): 2.5 µM; pIC50 (Jurkat): 4.10; pIC50 (HFF [8]): 4.00
Cc1nc(N(C)Cc2ccccc2)nc(-n2ccnc2C)c1C#N | inactive | < 4.52 | inactive | inactive | inactive | inactive | inactive | inactive | >=10 | 
Nc1ccn(C[C@@H](CO)OCP(=O)(O)O)c(=O)n1.O.O [CIDOFOVIR] |  |  |  |  |  |  |  |  |  | IC100 (Human betaherpesvirus 5 [6]): 1 µM; IC100 (Human betaherpesvirus 5 [7]): 2.5 µM; pIC50 (Jurkat): 4.00; pIC50 (HFF [8]): < 4.00
Cc1cn(-c2nc(N(C)Cc3ccccc3)nc(C)c2[N+](=O)[O-])cn1 | inactive | 5.00 | inactive | inactive | inactive | inactive | inactive | inactive | >=10 | 
Cc1nc(N(C)Cc2ccccc2)nc(-n2ccnc2)c1[N+](=O)[O-] | inactive | 7.70 | inactive | inactive | inactive | inactive | inactive | inactive | >=10 | 
Cc1nc(N(C)Cc2ccccc2)nc(-n2ccnc2C)c1[N+](=O)[O-] | inactive | 7.41 | inactive | inactive | inactive | inactive | inactive | inactive | >=10 | pIC50 (HFF [5]): 7.21; IC100 (Human betaherpesvirus 5 [6]): 0.2 µM; IC100 (Human betaherpesvirus 5 [7]): 0.5 µM; pIC50 (Jurkat): 4.60; pIC50 (HFF [8]): < 4.00
Cc1nccn1-c1nc(N(C)Cc2ccccc2)ncc1[N+](=O)[O-] | inactive | 5.52 | inactive | inactive | inactive | inactive | inactive | inactive | >=10 | 
Cc1nc(N(C)Cc2ccccc2)nc(-n2c(C)nc3ccccc32)c1[N+](=O)[O-] | inactive | < 4.52 | inactive | inactive | inactive | inactive | inactive | inactive | >=10 | 
Nc1nc2c(ncn2COC(CO)CO)c(=O)[nH]1 [GANCICLOVIR] |  |  |  |  |  |  |  |  |  | IC100 (Human betaherpesvirus 5 [6]): 5 µM; IC100 (Human betaherpesvirus 5 [7]): 10 µM; pIC50 (Jurkat): < 4.00; pIC50 (HFF [8]): < 4.00
CCCCN(C)c1nc(C)c([N+](=O)[O-])c(-n2ccnc2C)n1 | inactive |  | inactive | inactive | inactive | inactive | inactive | inactive | >=10 | pIC50 (HFF [5]): 6.52
Cc1cc(-n2ccnc2C)nc(N(C)Cc2ccccc2)n1 | inactive | < 4.52 | inactive | inactive | inactive | inactive | inactive | inactive | >=10 | 
Cc1nccn1-c1nc(N(C)Cc2ccccc2)nc(C(C)C)c1[N+](=O)[O-] | inactive | 5.52 | inactive | inactive | inactive | inactive | inactive | inactive | >=10 | 
Cc1nccn1-c1nc(N(C)Cc2ccccc2)nc(CCN(C)C)c1[N+](=O)[O-] | inactive | 5.22 | inactive | inactive | inactive | inactive | inactive | inactive | >=10 | 
